Assay results: ChEMBL document CHEMBL3627607, “A Novel Pyrazolopyridine with in Vivo Activity in Plasmodium berghei- and Plasmodium falciparum-Infected Mouse Models from Structure-Activity Relationship Studies around the Core of Recently Identified Antimalarial Imidazopyridazines” (J Med Chem, 2015)
pIC50: −log10 of the molar value.

Key:
[1] = AUC (0 to 23 hrs) in Plasmodium falciparum 3D7 infected in non-myelodepleted NOD-SCID IL2Rgammanull mouse engrafted with human erythrocytes at 1.5 mg/kg, po; format: ADME, organism-based; design: time < 23 hr, dose 1.5 mg/kg, route oral; conditions: in vivo
Procedure, shortened: (§1)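 Engrafted NSG (scid IL2Rgc null) mice infected with P. falciparum were given one oral dose per day for four days. Blood was sampled to measure parent and its sulfone metabolite.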

Blood [2] = assay: Drug level in rat blood treated with 5-(3-(Cyclopropylsulfonyl)phenyl)-3-(4-(methylsulfinyl)-phenyl)pyrazolo[1,5-a]pyridine at 20 mg/kg, po and 5 mg/kg, iv by LC-MS/MS analysis; format: ADME, organism-based; conditions: in vivo
Procedure, shortened: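 Metabolites identified by LC-ESI-MS/MS in blood samples from the rat PK study (oral and intravenous dosing).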

Plasmodium falciparum [3] = assay: Antiplasmodial activity against drug sensitive Plasmodium falciparum NF54 infected in human erythrocytes after 48 hrs by [3H]-hypoxanthine incorporation assay; format: functional, organism-based
[4] = Cmax in Plasmodium falciparum 3D7 infected in non-myelodepleted NOD-SCID IL2Rgammanull mouse engrafted with human erythrocytes at 0.1 mg/kg, po; format: ADME, organism-based; design: dose 0.1 mg/kg, route oral; conditions: in vivo; procedure, shortened: as §1
[5] = Tmax in Plasmodium falciparum 3D7 infected in non-myelodepleted NOD-SCID IL2Rgammanull mouse engrafted with human erythrocytes at 1.5 mg/kg, po; format: ADME, organism-based; conditions: in vivo
Procedure, shortened: (§2)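 Humanized NSG mice infected with P. falciparum received one oral dose per day for 4 consecutive days. Blood was sampled for exposure, with levels of both parent and its main active metabolite measured. Tmax was taken from the blood concentration–time profile after oral dosing.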

Liver microsome [6] = assay: Metabolic stability of the compound in human liver microsomes assessed as compound remaining at 0.1 uM after 30 mins by LC-MS/MS analysis; format: ADME; conditions: 0.5 h
[7] = Metabolic stability of the compound in mouse liver microsomes assessed as compound remaining at 0.1 uM after 30 mins by LC-MS/MS analysis; format: ADME; conditions: 0.5 h
Liver microsome [8] = assay: Metabolic stability of the compound in rat liver microsomes assessed as compound remaining at 0.1 uM after 30 mins by LC-MS/MS analysis; format: ADME; conditions: 0.5 h
Plasmodium falciparum [9] = assay: Antiplasmodial activity against multidrug resistant Plasmodium falciparum K1 infected in human erythrocytes after 48 hrs by [3H]-hypoxanthine incorporation assay; format: functional, organism-based
[10] = Tmax in Plasmodium falciparum 3D7 infected in non-myelodepleted NOD-SCID IL2Rgammanull mouse engrafted with human erythrocytes at 30 mg/kg, po; format: ADME, organism-based; conditions: in vivo; procedure, shortened: as §2
[11] = Cmax in Plasmodium falciparum 3D7 infected in non-myelodepleted NOD-SCID IL2Rgammanull mouse engrafted with human erythrocytes at 30 mg/kg, po; format: ADME, organism-based; design: dose 30 mg/kg, route oral; conditions: in vivo; procedure, shortened: as §1
[12] = Drug level in mouse blood at 50 mg/kg, po after 1 hr; format: ADME, organism-based; conditions: read-out: Drug uptake
Procedure, shortened: (§3)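 Snapshot whole-blood levels of parent and its sulfone metabolite at 1, 4 and 24 h after the first 50 mg/kg oral dose. Samples came from the P. berghei-infected efficacy mice, dosed in HPMC suspension vehicle.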

Liver microsome [13] = assay: Drug level in rat liver microsomes treated with 5-(3-(Cyclopropylsulfonyl)phenyl)-3-(4-(methylsulfinyl)-phenyl)pyrazolo[1,5-a]pyridine at 10 uM after 1 hr by LC-MS/MS analysis; format: ADME
Procedure, shortened: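 Metabolites identified by LC-ESI-MS/MS after in vitro incubation with rat liver microsomes.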

Plasmodium berghei [14] = assay: Antiplasmodial activity against sporozoite stage of Plasmodium berghei expressing luciferase infected in human HepG2-A16-CD81EGFP cells preincubated with cells for 18 hrs followed by protozoal infection measured after 48 hrs by bioluminescence assay; format: functional, organism-based
Procedure, shortened: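 HepG2 cells were pretreated 18 h with compound, then infected with freshly dissected luciferase-expressing P. berghei sporozoites. After a further 48 h with compound, viability of exoerythrocytic forms and of HepG2 host cells was read by bioluminescence.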

[15] = Half life in rat at 3 mg/kg, iv; format: ADME, organism-based; conditions: in vivo
[16] = AUC (0 to 23 hrs) in Plasmodium falciparum 3D7 infected in non-myelodepleted NOD-SCID IL2Rgammanull mouse engrafted with human erythrocytes at 10 mg/kg, po; format: ADME, organism-based; design: dose 10 mg/kg, time < 23 hr, route oral; conditions: in vivo; procedure, shortened: as §1
[17] = Tmax in Plasmodium falciparum 3D7 infected in non-myelodepleted NOD-SCID IL2Rgammanull mouse engrafted with human erythrocytes at 10 mg/kg, po; format: ADME, organism-based; conditions: in vivo; procedure, shortened: as §2
[18] = Cmax in Plasmodium falciparum 3D7 infected in non-myelodepleted NOD-SCID IL2Rgammanull mouse engrafted with human erythrocytes at 0.5 mg/kg, po; format: ADME, organism-based; design: dose 0.5 mg/kg, route oral; conditions: in vivo; procedure, shortened: as §1
[19] = AUC (0 to 23 hrs) in Plasmodium falciparum 3D7 infected in non-myelodepleted NOD-SCID IL2Rgammanull mouse engrafted with human erythrocytes at 30 mg/kg, po; format: ADME, organism-based; design: dose 30 mg/kg, time < 23 hr, route oral; conditions: in vivo; procedure, shortened: as §1
[20] = Drug level in mouse blood at 50 mg/kg, po after 4 hrs; format: ADME, organism-based; conditions: read-out: Drug uptake; procedure, shortened: as §3
[21] = Oral bioavailability in rat at 10 mg/kg; format: ADME, organism-based; conditions: in vivo
[22] = Cmax in Plasmodium falciparum 3D7 infected in non-myelodepleted NOD-SCID IL2Rgammanull mouse engrafted with human erythrocytes at 1.5 mg/kg, po; format: ADME, organism-based; design: dose 1.5 mg/kg, route oral; conditions: in vivo; procedure, shortened: as §1
[23] = Plasma clearance in rat at 3 mg/kg, iv; format: ADME, organism-based
[24] = Tmax in Plasmodium falciparum 3D7 infected in non-myelodepleted NOD-SCID IL2Rgammanull mouse engrafted with human erythrocytes at 0.5 mg/kg, po; format: ADME, organism-based; conditions: in vivo; procedure, shortened: as §2
[25] = Half life in rat at 10 mg/kg, po; format: ADME, organism-based; conditions: in vivo
[26] = Tmax in Plasmodium falciparum 3D7 infected in non-myelodepleted NOD-SCID IL2Rgammanull mouse engrafted with human erythrocytes at 0.1 mg/kg, po; format: ADME, organism-based; conditions: in vivo; procedure, shortened: as §1
[27] = Cmax in Plasmodium falciparum 3D7 infected in non-myelodepleted NOD-SCID IL2Rgammanull mouse engrafted with human erythrocytes at 10 mg/kg, po; format: ADME, organism-based; design: dose 10 mg/kg, route oral; conditions: in vivo; procedure, shortened: as §1
[28] = AUC (0 to 23 hrs) in Plasmodium falciparum 3D7 infected in non-myelodepleted NOD-SCID IL2Rgammanull mouse engrafted with human erythrocytes at 0.5 mg/kg, po; format: ADME, organism-based; design: time < 23 hr, dose 0.5 mg/kg, route oral; conditions: in vivo; procedure, shortened: as §1
Blood [29] = assay: Drug level in mouse blood at 50 mg/kg, po after 24 hrs; format: ADME, organism-based; conditions: in vivo, 24 h, BLD = below limit of detection; procedure, shortened: as §3
Plasmodium berghei [30] = assay: Antiplasmodial activity against Plasmodium berghei ANKA expressing GFP infected in mouse assessed as means survival days at 50 mg/kg, po qd for 4 days; format: functional
Procedure, shortened: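 Mice (n = 3) infected with GFP-transfected P. berghei ANKA. Compounds dissolved or suspended in HPMC vehicle (0.5% w/v hydroxypropylmethylcellulose, 0.5% v/v benzyl alcohol, 0.4% v/v Tween 80, 0.9% w/v NaCl in water). Dosed orally 4, 24, 48 and 72 h after infection. Parasitemia read by flow cytometry (detection limit 0.1%). Survival recorded as mean survival time in days.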

Plasmodium berghei [31] = assay: Antiplasmodial activity against Plasmodium berghei ANKA expressing GFP infected in mouse assessed as reduction of parasitemia level at 50 mg/kg, po qd for 4 days measured on day 4 post last dose by flow cytometric analysis relative to control; format: functional; design: scale not given: the % may be the effect or the level left
Procedure, shortened: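 Mice (n = 3) infected with GFP-transfected P. berghei ANKA. Test agents were suspended in HPMC vehicle (0.5% w/v hydroxypropylmethylcellulose, 0.5% v/v benzyl alcohol, 0.4% v/v Tween 80, 0.9% w/v NaCl in water). Dosed orally at 4, 24, 48 and 72 h post-infection. Parasitemia read by flow cytometry on day 4 (96 h), detection limit 0.1%. Activity = control-minus-treated mean % parasitemia, relative to control.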

[32] = Volume of distribution in rat at 3 mg/kg, iv; format: ADME, organism-based; conditions: in vivo
[33] = AUC (0 to 8 hrs) in Plasmodium falciparum 3D7 infected in non-myelodepleted NOD-SCID IL2Rgammanull mouse engrafted with human erythrocytes at 0.1 mg/kg, po; format: ADME, organism-based; design: time < 8 hr, dose 0.1 mg/kg, route oral; conditions: in vivo; procedure, shortened: as §1

CS(=O)(=O)c1ccc(-c2cnn3ccc(-c4cccc(S(=O)(=O)C5CC5)c4)cc23)cc1
AUC(0-t) at 23 h [1]: 3200 ng·h/mL | Drug metabolism (Blood [2]): metabolite_detected | pIC50 (Plasmodium falciparum [3]): 8.57 | Cmax [4]: 25 ng/mL | Tmax [5]: 2 h | Stability (Liver microsome [6]): Stable | Stability [7]: Stable | Stability (Liver microsome [8]): Stable | pIC50 (Plasmodium falciparum [9]): 8.62 | Tmax [10]: 8 h | Cmax [11]: 7430 ng/mL | concentration at 1 h [12]: 697 nM | Drug metabolism (Liver microsome [13]): metabolite_detected | pIC50 (Plasmodium berghei [14]): 7.70 | half-life [15]: 2.7 h | AUC(0-t) at 23 h [16]: 24800 ng·h/mL | Tmax [17]: 4 h | Cmax [18]: 106 ng/mL | AUC(0-t) at 23 h [19]: 78300 ng·h/mL | concentration at 4 h [20]: 1060 nM | bioavailability [21]: 61% | Cmax [22]: 467 ng/mL | clearance [23]: 3.5 mL/min/kg | Tmax [24]: 2 h | half-life [25]: 5.7 h | Tmax [26]: 2 h | Cmax [27]: 2600 ng/mL | AUC(0-t) at 23 h [28]: 1010 ng·h/mL | Drug uptake (Blood [29]): BLD | MSD (Plasmodium berghei [30]): 7 days | Activity (Plasmodium berghei [31]): 71% | Vd [32]: 0.8 L/kg | AUC(0-t) at 8 h [33]: 139 ng·h/mL
